# Rows were chosen to be rich in hits. Some 4.1% of all compounds tested hit in one or more screens of this group.
# MrgX1 allo act = positive allosteric modulators of MrgX1, primary screen, HEK293 cells, Fluo-4 calcium flux. FDSS; hits give high values. Mas-related G-protein coupled receptor member X1 (Homo sapiens), Q96LB2. B-score at 10 µM. actives 0.63% (n = 310,000);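 active means plate-corrected calcium response at least 3 library SD above typical, normal starting fluorescence, not activating the receptor alone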;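 further: compound read alongside a low EC10 to EC30 dose of BAM8-22 agonist; peak minus trough fluorescence over baseline measured at the second addition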
# Target sequence (Q96LB2 whole entry, looked up): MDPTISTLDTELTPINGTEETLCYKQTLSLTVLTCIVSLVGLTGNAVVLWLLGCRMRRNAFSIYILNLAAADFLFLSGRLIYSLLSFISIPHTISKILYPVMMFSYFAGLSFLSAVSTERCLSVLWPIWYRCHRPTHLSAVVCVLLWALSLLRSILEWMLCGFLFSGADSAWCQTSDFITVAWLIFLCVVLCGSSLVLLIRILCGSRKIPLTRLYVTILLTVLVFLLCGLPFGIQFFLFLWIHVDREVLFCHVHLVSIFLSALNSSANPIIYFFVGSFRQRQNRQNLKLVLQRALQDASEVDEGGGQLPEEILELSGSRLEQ
# RGS4 act = RGS4 potentiators or activators, primary screen, cell-based, HEK293 M3R inducible RGS4, calcium flux; actives 0.92% (n = 310,000); B-score at 10 µM; carbachol calcium flux Fluo4; hits give low values;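 active means B-score of the integrated calcium signal more than 4 SD below the library mean, with starting fluorescence not abnormally high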;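 further: negative B-score means reduced calcium response which marks RGS4 activation or potentiation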
#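 Detection: kinetic calcium fluorescence imaging with Fluo4-AM dye, 2 µM / Material: HEK293 cells with stable M3R and inducible RGS4 / Schedule: recording 10 s baseline at 1 Hz, 100 s post-agonist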
# MrgX1 antag = antagonists of human MrgX1 receptor, primary screen, HEK293 cells, Fluo-4 calcium flux; Mas-related G-protein coupled receptor member X1 (Homo sapiens), Q96LB2; BAM8-22 antagonism; hits give low values; B-score at 10 µM; actives 1.3% (n = 310,000);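 active means calcium-response B-score plate-corrected more than 3 library SD below zero, starting fluorescence within 5 deviations, no agonist response on first addition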;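 further: peak minus trough fluorescence over baseline after final BAM8-22 challenge near maximal dose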
# RGS4 inh = RGS4 inhibitors, primary screen, cell-based, HEK293 M3R inducible RGS4, calcium flux; AID 463165, 2010; Regulator of G-protein signaling 4 (Homo sapiens), P49798; actives 0.45% (n = 310,000); B-score at 10 µM; Fluo-4 calcium flux; hits give high values; triggered by carbachol at its EC20;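 active means B-score, a plate-corrected calcium signal, over three deviations above library mean, with baseline fluorescence within five deviations of library mean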;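 further: RGS4 expression induced by doxycycline in cells with stable M3 receptor; B-score is computed from the integrated fluorescence ratio over baseline after carbachol; higher B-score means a larger calcium signal and so more RGS4 inhibition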
# Target sequence (P49798 whole entry, looked up): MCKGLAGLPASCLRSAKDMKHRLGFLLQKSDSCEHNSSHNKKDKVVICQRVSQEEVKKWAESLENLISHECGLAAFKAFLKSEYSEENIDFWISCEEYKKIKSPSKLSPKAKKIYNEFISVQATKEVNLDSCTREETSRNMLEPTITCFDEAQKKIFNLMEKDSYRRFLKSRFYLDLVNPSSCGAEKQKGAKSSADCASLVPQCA
# MrgX1 ag = agonists of human MrgX1 receptor, primary screen, HEK293 cells, Fluo-4 calcium flux | Mas-related G-protein coupled receptor member X1 (Homo sapiens), Q96LB2 | Fluo-4 calcium fluorescence, agonist mode; hits give high values | B-score at 10 µM | actives 0.44% (n = 310,000) | AID 588627, 2011;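 active means calcium response B-score plate-corrected fluorescence ratio at least 3 library SD, with starting fluorescence B-score inside 5 SD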
#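 Assay system: stable human MrgX1 HEK293 cell line. Quantity: 15,000 cells per well. Schedule: cells plated overnight, dye loaded 0.5 h 37 °C, 0.5 h room temperature. Detection: Fluo-4 NW calcium-flux fluorescence, kinetic read. Read-out basis: peak-minus-minimum fluorescence over baseline, converted to B scores. Control set: positive and negative control wells on each plate.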
# Kir21 block = inhibitors of mouse Kir2.1 inward-rectifier potassium channel | Inward rectifier potassium channel 2 (Mus musculus), P35561 | actives 0.85% (n = 310,000) | AID 1672, 2009 | HEK293-Kir2.1, FluxOR thallium flux fluorescence; hits give low values | B-score at 10 µM;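 active means fluorescence ratio B-score at or below minus 3 SD of library scores, with starting-brightness B-score within 2 SD, cut at about -4.2 in these data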;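 further: channel flux triggered by added potassium and thallium sulfate stimulus; B-score of peak minus minimum fluorescence over baseline after thallium stimulus; more negative B-score means stronger Kir2.1 block with less thallium influx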
# An asterisk follows results filed as active; i = inactive; · = no result given; ! = not active in a repeat.
SMILES,MrgX1 allo act,RGS4 act,MrgX1 antag,RGS4 inh,MrgX1 ag,Kir21 block
O=C1CCCc2nc(N3CCN(C(c4ccccc4)c4ccccc4)CC3)ncc21,i,-7.04*,i,i,i,-0.24
c1coc(-c2nnc(SCc3nc4ccccc4[nH]3)o2)c1,i,i,i,i,i,-0.52
CC1(C)Cc2noc(N)c2C(C)(C)N1O,i,i,-6.29*,i,i,0.36
COc1cc(CN(C)CC2CCCN(CCc3ccccc3F)C2)cc(Cl)c1OC (centres undefined),i,i,i,i,i,-4.88*
COc1ccc(CC(=O)N(C)CC(=O)Nc2cccc(F)c2)cc1S(=O)(=O)N1CCOCC1,i,i,-5.28*,i,i,0.99
CCOC(=O)CCS(=O)(=O)c1ccc(-c2ccc(S(=O)(=O)CCC(=O)OCC)cc2)cc1,i,i,-7.1*,i,i,0.48
COc1ccc(C(=O)/C=C/C(=O)N(CC(=O)NC2CCCCC2)CC2CCCO2)c(O)c1 (centres undefined),i,i,i,i,i,-5.34*
COc1ccc(CCNC(=O)Cn2c(=O)n(CCCC(=O)NCc3ccco3)c(=O)c3sccc32)cc1OC,6.44*,i,i,i,i,-0.07
O=C(O)C1=CC[C@@H](c2ccc(Cl)cc2)N(S(=O)(=O)c2ccc(Cl)cc2)[C@H]1c1ccc(F)cc1,8.26*,·,i,·,i,·
O=C(NNC(=O)c1cc(-c2cccc(Br)c2)nc2ccccc12)c1csc(N2CCOCC2)n1,i,-7.56*,i,i,i,-0.08
N#Cc1sc2nc(C3CC3)cc(-c3ccccc3)c2c1N,i,i,i,i,i,0.11
NC(=O)c1nsc(C(=O)N(Cc2cccnc2)C(C(=O)NC2CCCCC2)c2ccc(F)cc2)c1N (centres undefined),i,i,i,i,i,-1.05
CCCCNC(=O)CSc1nc(CCC)nc2ccccc12,i,i,i,i,i,-0.34
CN(c1ccccc1C(=O)Nc1ccc(F)c(Cl)c1)S(C)(=O)=O,i,i,i,i,i,0.09
COc1ccc2c(c1)CCc1sc(NC(=O)c3ccc(C)cc3)nc1-2,i,i,i,i,i,-1.06
COC(=O)C1=C(C)NC(C)=C(C(=O)OCC(C)C)C1c1ccccc1[N+](=O)[O-] (centres undefined),i,i,i,i,30.9*,-5.17*
Cc1ccc(C(C)C)c(OCc2nn(CC(=O)c3ccc(OC(F)F)cc3)c3[n+]2CCCCC3)c1,i,i,-5.52*,i,i,-2.28
CCn1c(-c2ccccc2Cl)nn(CC(=O)NCCc2ccccc2)c1=S,12.1*,i,i,i,i,0.71
COC(=O)C1=C(C)N(Cc2ccccc2)C(=NCc2cc(OC)c(OC)c(OC)c2)N[C@H]1c1cccc(F)c1,i,i,i,i,i,-5.22*
CCCc1ccc(OCc2ccc(C(=O)NN)o2)c(OC)c1,i,i,-5.27*,i,i,0.51
COc1cccc(C(=O)NNC(=O)Cc2ccc(Cl)cc2)c1,i,i,-6.99*,i,i,-0.09
O=C(CCCN1C(=O)/C(=C/c2cccs2)SC1=S)Nc1cccnc1,i,i,-5.56*,i,i,-0.19
COc1ccccc1NC(=S)N/N=C/c1ccc(O)cc1,8.97*,i,i,i,i,-2.61
CCCOc1ccccc1C1CC(=O)NC(C)=C1C(=O)OCC(C)C (centres undefined),i,i,i,i,i,0.11
O=C(NCc1ccc(Cl)cc1)c1cccc(NC(=O)c2ccccc2)c1,i,i,i,i,i,0.89
SMILES,MrgX1 allo act,RGS4 act,MrgX1 antag,RGS4 inh,MrgX1 ag,Kir21 block
CC(C)Oc1nc(-c2ccccc2Cl)nc2ccccc12,i,i,i,i,i,0.04
c1cncc(CSc2nnc3ccc(-c4ccncc4)nn23)c1,i,i,i,i,i,2.96
COc1cccc(NC(=O)C(OC(=O)c2ccc([N+](=O)[O-])o2)c2ccccc2)c1 (centres undefined),i,i,i,i,i,-1.51
CC(C)C(=O)O/N=C(\N)c1ccc(Oc2ccc(Cl)cc2)c([N+](=O)[O-])c1,i,-8.6*,i,i,i,0.02
COc1ccc(CC(=O)N/N=C/c2cccs2)cc1OC,i,i,i,i,i,-2
Cn1c(C(=O)N(Cc2ccccc2)Cc2cccs2)cc2sccc21,i,-7.85*,i,i,i,-2.93
O=C(/C=C/c1ccncc1)c1cc(Cl)ccc1O,i,i,i,i,i,0.27
COc1ccccc1N1CCN(Cc2c[nH]c3ccccc23)CC1,i,i,i,i,i,-0.61
Nc1[nH]c2cc([N+](=O)[O-])ccc2c1-c1ccccn1,i,i,-7.58*,i,i,-1.11
CCCCN(c1ccccc1)S(=O)(=O)N(C)C,i,i,i,i,i,-5.13*
OCC[C@@H]1C[C@H](O)[C@@H](O)[C@@]2(OCCCc3ccccc32)O1,i,i,i,i,i,-1.78
CCOC(=O)c1cnc2ccc(C(=O)OC)cc2c1NCCc1ccc(OC)c(OC)c1,i,i,-6.43*,i,i,0.48
COc1cccc(C(=O)Nc2cnc(NC(=O)c3ccco3)cc2C)c1,i,i,i,i,i,0.97
COc1ccc(S(=O)(=O)Cc2ccc(C(=O)NCCc3cc(OC)ccc3OC)o2)cc1,7.5*,i,i,i,i,-0.13
COc1ccc(CCNc2ccc(C(CC(N)=O)NC(=O)c3cc(OC)ccc3OC)cc2[N+](=O)[O-])cc1 (centres undefined),i,i,-5.03*,i,i,-0.87

# Screening results as filed in PubChem BioAssay.
